Experimental data reported in PMC4857835 (Investigative Ophthalmology & Visual Science, 2016).

Legend:
[1] = biological target: trypsin; assay: Trypsin-like protease enzyme activity assay; type: biochemical, human
Outline: (§1)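 Each human protease (plasmin, thrombin, trypsin, KLK1, factor XIa) is run with a suitable fluorogenic substrate. Km comes from a standard Michaelis-Menten transformation, and assays run at substrate Km. Fluorescence is read over 5 min and the linear rate per min is expressed as % activity. IC50 is 50% inhibition of uninhibited activity, and fold selectivity is relative to the human PKal IC50.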

[2] = tested on: VEGF-induced retinal thickening; assay: VEGF-induced retinal thickening in rats; type: in vivo, Sprague-Dawley rats; settings: 0.58 mg/kg/d s.c. osmotic pump, VEGF 10 ng/eye, 48 hours, P < 0.001
Outline: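 Male Sprague-Dawley rats (10 weeks) got test compound 0.58 mg/kg/d or vehicle (10% PEG400 in PBS) by s.c. osmotic pump, started 1 day before 5 µL intravitreal VEGF 10 ng/eye or PBS. SD-OCT (2.5×2.5 mm volume centred on the optic nerve head) gave RPE-to-RNFL thickness 800 µm from centre at baseline, 24 and 48 h. Change from baseline was compared with vehicle-treated rats.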

[3] = biological target: plasmin (Homo sapiens, UniProt P00747); assay: Trypsin-like protease enzyme activity assay; type: biochemical
plasmin, sequence (P00747 581-810 limits assumed): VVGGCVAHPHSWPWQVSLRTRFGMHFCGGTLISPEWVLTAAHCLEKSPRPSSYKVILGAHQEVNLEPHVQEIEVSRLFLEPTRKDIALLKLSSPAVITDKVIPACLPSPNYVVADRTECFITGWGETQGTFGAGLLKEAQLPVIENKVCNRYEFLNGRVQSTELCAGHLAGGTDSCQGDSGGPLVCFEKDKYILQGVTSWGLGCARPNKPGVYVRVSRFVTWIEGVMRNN
plasmin, sequence (P00747 97-580 partner limits assumed): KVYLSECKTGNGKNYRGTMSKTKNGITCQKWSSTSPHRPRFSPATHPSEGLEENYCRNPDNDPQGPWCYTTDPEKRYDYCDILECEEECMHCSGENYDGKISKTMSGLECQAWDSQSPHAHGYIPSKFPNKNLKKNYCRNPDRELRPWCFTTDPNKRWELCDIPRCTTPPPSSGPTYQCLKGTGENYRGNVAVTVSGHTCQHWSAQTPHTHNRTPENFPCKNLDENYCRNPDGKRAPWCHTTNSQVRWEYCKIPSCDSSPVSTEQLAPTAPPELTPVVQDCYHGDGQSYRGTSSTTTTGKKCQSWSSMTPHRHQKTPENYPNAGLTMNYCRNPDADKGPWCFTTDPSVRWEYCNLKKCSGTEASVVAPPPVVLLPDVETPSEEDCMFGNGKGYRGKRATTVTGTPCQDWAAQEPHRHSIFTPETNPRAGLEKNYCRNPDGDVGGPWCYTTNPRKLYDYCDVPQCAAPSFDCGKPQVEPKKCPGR
Outline: as §1

[4] = biological target: factor XIa (Homo sapiens, UniProt P03951); assay: Trypsin-like protease enzyme activity assay; type: biochemical
factor XIa, sequence (P03951 388-625 limits assumed): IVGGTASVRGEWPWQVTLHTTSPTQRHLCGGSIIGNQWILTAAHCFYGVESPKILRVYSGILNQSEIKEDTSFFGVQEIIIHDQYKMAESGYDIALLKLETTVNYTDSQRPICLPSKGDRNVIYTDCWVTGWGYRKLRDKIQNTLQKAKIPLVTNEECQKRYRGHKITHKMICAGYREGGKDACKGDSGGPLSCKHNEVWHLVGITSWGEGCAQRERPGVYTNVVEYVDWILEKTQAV
factor XIa, sequence (P03951 19-387 partner limits assumed): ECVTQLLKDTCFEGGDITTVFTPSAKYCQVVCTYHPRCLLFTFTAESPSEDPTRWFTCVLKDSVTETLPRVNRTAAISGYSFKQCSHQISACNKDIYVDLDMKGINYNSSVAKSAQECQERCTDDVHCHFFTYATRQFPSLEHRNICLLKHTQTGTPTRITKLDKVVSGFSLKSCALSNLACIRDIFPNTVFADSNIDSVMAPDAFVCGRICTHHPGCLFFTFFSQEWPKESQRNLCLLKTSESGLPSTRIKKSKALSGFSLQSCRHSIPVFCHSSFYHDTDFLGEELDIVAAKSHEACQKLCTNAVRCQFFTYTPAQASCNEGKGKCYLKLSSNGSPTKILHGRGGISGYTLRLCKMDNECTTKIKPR
Outline: as §1

[5] = biological target: human PKal (plasma kallikrein) (Homo sapiens, UniProt P03952); assay: PKal protease activity assay, fluorogenic substrate H-D-Pro-Phe-Arg-AFC; type: biochemical
human PKal (plasma kallikrein), sequence (P03952 391-638 limits assumed): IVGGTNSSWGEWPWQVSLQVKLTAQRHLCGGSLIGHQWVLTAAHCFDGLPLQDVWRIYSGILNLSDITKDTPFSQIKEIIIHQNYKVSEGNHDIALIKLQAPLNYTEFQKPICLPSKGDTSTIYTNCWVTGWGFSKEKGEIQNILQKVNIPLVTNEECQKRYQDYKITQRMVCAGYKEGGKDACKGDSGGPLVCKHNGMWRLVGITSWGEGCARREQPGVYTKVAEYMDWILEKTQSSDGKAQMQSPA
human PKal (plasma kallikrein), sequence (P03952 20-390 partner limits assumed): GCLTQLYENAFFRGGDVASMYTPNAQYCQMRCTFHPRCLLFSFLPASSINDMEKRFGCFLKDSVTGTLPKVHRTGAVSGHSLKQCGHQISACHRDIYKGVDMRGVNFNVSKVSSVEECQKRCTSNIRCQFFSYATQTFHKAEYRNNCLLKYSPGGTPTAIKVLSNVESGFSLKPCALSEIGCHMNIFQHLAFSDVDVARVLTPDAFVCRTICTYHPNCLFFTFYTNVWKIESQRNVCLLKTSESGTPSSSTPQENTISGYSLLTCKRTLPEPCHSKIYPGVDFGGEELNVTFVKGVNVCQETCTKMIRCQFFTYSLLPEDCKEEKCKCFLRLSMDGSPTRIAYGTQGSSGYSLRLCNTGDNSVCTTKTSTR
Outline: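 Purified human plasma kallikrein with fluorogenic H-D-Pro-Phe-Arg-AFC at its Km concentration, plus test compound. Fluorescence is followed over 5 min and the linear rate per min is taken. IC50 is the concentration giving 50% inhibition of uninhibited activity (100%). Fold selectivity is each related protease's IC50 relative to the human PKal IC50.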

[6] = biological target: thrombin (Homo sapiens, UniProt P00734); assay: Trypsin-like protease enzyme activity assay; type: biochemical
Outline: as §1

[7] = biological target: mouse PKal (plasma kallikrein) (Mus musculus, UniProt P26262); assay: PKal protease activity assay, fluorogenic substrate H-D-Pro-Phe-Arg-AFC; type: biochemical
mouse PKal (plasma kallikrein), sequence (P26262 391-638 limits assumed): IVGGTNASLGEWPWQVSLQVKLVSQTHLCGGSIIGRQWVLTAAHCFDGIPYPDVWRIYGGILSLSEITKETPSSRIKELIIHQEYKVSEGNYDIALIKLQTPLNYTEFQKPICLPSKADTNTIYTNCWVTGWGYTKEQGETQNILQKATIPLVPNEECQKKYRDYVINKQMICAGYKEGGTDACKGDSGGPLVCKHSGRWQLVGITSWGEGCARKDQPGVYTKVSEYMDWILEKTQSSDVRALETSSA
mouse PKal (plasma kallikrein), sequence (P26262 20-390 partner limits assumed): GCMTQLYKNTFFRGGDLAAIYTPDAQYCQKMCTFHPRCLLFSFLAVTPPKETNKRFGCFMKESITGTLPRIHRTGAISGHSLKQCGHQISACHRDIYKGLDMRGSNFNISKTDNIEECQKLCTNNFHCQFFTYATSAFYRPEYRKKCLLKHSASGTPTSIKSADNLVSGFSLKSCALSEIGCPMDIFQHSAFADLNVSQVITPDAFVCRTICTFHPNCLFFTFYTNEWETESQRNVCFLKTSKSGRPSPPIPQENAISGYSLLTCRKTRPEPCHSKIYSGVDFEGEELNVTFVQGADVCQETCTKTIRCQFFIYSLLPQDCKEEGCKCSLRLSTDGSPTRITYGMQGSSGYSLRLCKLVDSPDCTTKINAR
Outline: (§2)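 Purified mouse or rat plasma kallikrein with fluorogenic H-D-Pro-Phe-Arg-AFC at substrate Km, with test compound present. Liberated fluorescence is monitored over 5 min and the linear rate per min is calculated. IC50 is the inhibitor concentration giving 50% inhibition of uninhibited enzyme activity (100%).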

[8] = biological target: KLK1 tissue kallikrein (Homo sapiens, UniProt P06870); assay: Trypsin-like protease enzyme activity assay; type: biochemical
KLK1 tissue kallikrein, sequence (P06870 25-262): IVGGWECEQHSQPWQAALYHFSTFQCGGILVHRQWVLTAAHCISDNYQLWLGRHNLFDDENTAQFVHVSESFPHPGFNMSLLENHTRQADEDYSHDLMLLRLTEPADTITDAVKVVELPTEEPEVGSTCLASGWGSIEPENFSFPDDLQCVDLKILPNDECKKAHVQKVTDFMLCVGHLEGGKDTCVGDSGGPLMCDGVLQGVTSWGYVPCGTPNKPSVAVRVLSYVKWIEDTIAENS
Outline: as §1

[9] = tested on: VEGF-induced retinal thickening; assay: VEGF-induced retinal thickening in mice; type: in vivo, WT mice (C57Bl/6); settings: 1.60 mg/kg/d s.c. osmotic pump, VEGF 100 ng/eye
[10] = In vivo pharmacokinetics following subcutaneous dosing; design: species or system male SD rats; settings: male, SD, rat, plasma, sc, 10 mg/kg
[11] = biological target: rat PKal (plasma kallikrein) (Rattus norvegicus, UniProt P14272); assay: PKal protease activity assay, fluorogenic substrate H-D-Pro-Phe-Arg-AFC; type: biochemical
rat PKal (plasma kallikrein), sequence (P14272 391-638 limits assumed): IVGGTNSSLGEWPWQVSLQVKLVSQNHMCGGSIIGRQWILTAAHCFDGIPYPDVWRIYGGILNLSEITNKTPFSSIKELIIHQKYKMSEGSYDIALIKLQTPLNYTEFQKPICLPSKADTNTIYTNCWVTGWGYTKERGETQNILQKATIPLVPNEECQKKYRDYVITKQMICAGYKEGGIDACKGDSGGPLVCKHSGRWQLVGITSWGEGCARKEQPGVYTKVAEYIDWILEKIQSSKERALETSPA
rat PKal (plasma kallikrein), sequence (P14272 20-390 partner limits assumed): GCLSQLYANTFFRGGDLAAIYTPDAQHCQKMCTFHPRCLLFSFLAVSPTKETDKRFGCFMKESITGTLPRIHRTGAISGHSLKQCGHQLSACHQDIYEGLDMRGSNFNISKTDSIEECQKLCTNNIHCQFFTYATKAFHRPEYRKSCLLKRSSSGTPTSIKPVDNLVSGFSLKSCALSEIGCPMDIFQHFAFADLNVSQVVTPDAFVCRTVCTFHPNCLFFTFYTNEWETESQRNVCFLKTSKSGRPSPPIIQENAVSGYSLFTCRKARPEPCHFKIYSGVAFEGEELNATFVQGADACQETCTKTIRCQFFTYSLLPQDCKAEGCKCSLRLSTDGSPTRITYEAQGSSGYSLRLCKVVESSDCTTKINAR
Outline: as §2

IC50 ([1]; read-out: Mean IC50 Trypsin, substrate at Km): 38.9 µM | Fold selectivity to human PKal ([1]; trypsin IC50 vs human PKal IC50): 9772 | IC50 [3]: 23.1 µM | Fold selectivity to human PKal ([3]; plasmin IC50 vs human PKal IC50): 5821 | IC50 [4]: > 10 µM | Fold selectivity to human PKal ([4]; factor XIa IC50 vs human PKal IC50): >2513 | IC50 [5]: 0.00398 ± 0.00361 µM | Fold selectivity to human PKal ([5]; PKal itself (reference)): 1 | selectivity to PKal over closely related trypsin-like serine proteases ([5]; vs KLK1, factor XIIa, factor XIa, thrombin, plasmin, trypsin): > 1000 fold | IC50 [6]: 9.1 µM | Fold selectivity to human PKal ([6]; thrombin IC50 vs human PKal IC50): 2291 | IC50 [7]: 0.00118 ± 0.00025 µM | IC50 [8]: 33.5 µM | Fold selectivity to human PKal ([8]; KLK1 IC50 vs human PKal IC50): 8414 | Cmax [10]: 974 ng/mL | Tmax [10]: 1.5 h | half-life [10]: 3.55 h | IC50 [11]: 0.00654 ± 0.00076 µM
Structure (SMILES): CCOc1ccc(C[C@@H](N)C(=O)N[C@@H](Cc2ccccc2)C(=O)NC2CCN(C(=N)N)CC2)cc1.O=C(O)C(F)(F)F.O=C(O)C(F)(F)F [VA999272, (R)-2-amino-N-[(S)-1-(1-carbamimidoyl-piperidin-4-ylcarbamoyl)-2-phenyl-ethyl]-3-(4-ethoxy-phenyl)-propionamide ditrifluoroacetate]
reduction of VEGF-induced retinal thickening vs vehicle-treated [2]: 53% | reduction of VEGF effect on retinal thickness vs vehicle-treated ([9]; 24 hours, P = 0.039): 36% | reduction of VEGF effect on retinal thickness vs vehicle-treated ([9]; 48 hours, P < 0.001): 57%
